Like-named read-outs stand apart in the source and are kept apart here.
Tests used:
[1] = beagle dogs; cited from earlier work
CYP enzyme = conditions: cited from earlier work
humans = conditions: any dose up to the maximum of 300 mg; cited from earlier work
[2] = dogs, 50 mg/kg; cited from earlier work
D2 receptor [3] = conditions: humans, cited from earlier work
beagle dogs [4] = assay: telemetry ECG evaluation in dogs; format: in vivo, dog
Procedure, shortened: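 Male beagles with abdominal ECG/pressure/temperature transmitters implanted at least 2 weeks before. Oral capsule doses of 0, 1, 10 or 30 mg/kg in a Latin square with 2-day washouts. ECG recorded from at least 90 min pre-dose to about 18 h post-dose. QTc from a per-animal regression of 1-min QT versus RR means on the control day. Waveform review at 1, 2, 4, 8, 12 and 18 h. Repeated-measures ANCOVA with Dunnett tests.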

Sprague Dawley rats [5] = assay: clinical observations and examinations in rats; format: in vivo, rat; conditions: rats treated with trazpiroben
Procedure, shortened: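 Sprague Dawley rats, 11–12 weeks old, group-housed and acclimatised at least 1 week. Oral gavage at 0 (vehicle: 5% DMSO, 40% PEG 400, 55% saline), 100, 300 or 1000 mg/kg/day, 10 mL/kg, dose expressed as maleate salt. Checked twice daily for mortality, abnormalities and signs of pain or distress. Ophthalmic examination and body weight were recorded once pre-dose.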

beagle dogs [6] = assay: clinical observations, body weight and body temperature in dogs; format: in vivo, dog
Procedure, shortened: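 Four male beagles, 17–18 months old, 9.9–12.8 kg. Oral gelatin capsules at 0 (Avicel:Explotab 10:1), 1, 10 or 30 mg/kg (maleate salt) on days 1, 4, 8 and 11, in a Latin square with ascending doses and 2-day washouts. Checked twice daily for mortality, abnormalities and distress, with daily cage-side observations. Body weight recorded pre-dose and the day before each dosing. Body temperature recorded by implanted telemetry.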

CYP3A4 = conditions: cited from earlier work
Sprague Dawley rats [7] = assay: functional observational battery; format: in vivo, rat; conditions: female rats, oral ≤ 1000 mg/kg/day, 0.5 hours post-dose on day 2
Procedure, shortened: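 Eight female Sprague Dawley rats per group received oral gavage on days 1 and 2 at 0, 100, 300 or 1000 mg/kg/day (vehicle: 5% DMSO, 40% PEG 400, 55% saline; 10 mL/kg). Functional observational battery run once pre-dose and about 0.5 h post-dose on day 2, at the same time of day ±2 h. It covered sensory reactivity (approach response, righting reflex), grip strength, foot splay and body temperature.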

rats = conditions: doses up to 30 mg/kg; cited from earlier work
P-glycoprotein (P-gp) = conditions: cited from earlier work
Sprague Dawley rats [8] = assay: locomotor activity assessments; format: in vivo, rat; conditions: female rats; for basic movements: day 2, 4–6 minutes post-commencement of assessment, control 375, p ≤ 0.05
Procedure, shortened: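 Female rats, 8 per group, dosed orally on days 1 and 2 at 0–1000 mg/kg/day. Tested pre-dose and on day 2: within 10 min after the functional battery, each rat was placed in a dark, sound-attenuated chamber. Photocell recording ran for 40 min, reported in 20 intervals of 2 min each. Read-outs: basic movement, horizontal and vertical ambulation, fine movement, rearing.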

[9] = rats, 100 mg/kg; cited from earlier work
beagle dogs [10] = assay: telemetry hemodynamic measurements in dogs; format: in vivo, dog; conditions: for adjusted mean diastolic pressure, lower vs control: 1 hour post-dose; for adjusted mean pulse pressure, lower than controls / adjusted mean systolic pressure, lower than controls: 3 hours post-dose; for adjusted mean systolic pressure, lower than controls: not significant
Procedure, shortened: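 Telemetered male beagles (abdominal transmitter implanted at least 2 weeks before) given oral capsules at 0, 1, 10 or 30 mg/kg in a Latin square on days 1, 4, 8 and 11. Systolic, diastolic and mean arterial pressure, pulse pressure and heart rate recorded continuously from at least 90 min pre-dose to about 18 h post-dose. Analysed by repeated-measures ANCOVA with Dunnett or Dunnett–Hsu comparisons against control.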

hERG potassium channel = conditions: cited from earlier work
Sprague Dawley rats [11] = assay: pulmonary assessments; format: in vivo, rat; conditions: male rats, any dose level (100–1000 mg/kg/day)
Procedure, shortened: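 Eight male Sprague Dawley rats per group. Acclimated 4 days, then placed in head-out plethysmography chambers three times on separate days. On day 1, a single oral gavage dose of 0, 100, 300 or 1000 mg/kg (DMSO/PEG 400/saline vehicle), then immediate chamber placement. Recorded at baseline, through 6 h and about 24 h post-dose. Analysed by repeated-measures ANCOVA with Dunnett–Hsu comparisons against control.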

D2 receptor [12] = conditions: rats, prolactin release as pharmacodynamic biomarker; cited from earlier work
[13] = toxicokinetic analysis in rat plasma; format: in vivo; conditions: all dose groups
Procedure, shortened: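 Toxicokinetic cohort of 60 Sprague Dawley rats (30 male), separate from the pharmacology groups. A single oral dose was given on day 1 at 0, 100, 300 or 1000 mg/kg (maleate salt). Blood was drawn from the jugular vein of non-fasted rats on a serial schedule. Cmax, Tmax and AUC were derived from plasma concentration–time data.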

O=C(O)c1cccc(CN2CN(C3CCCCC3)C3(CCN(CCCC(=O)c4ccccc4)CC3)C2=O)c1 [Trazpiroben]
median Tmax [1]: approximately 1 hour post-dose | potential for CYP enzyme induction or inhibition (CYP enzyme): limited potential for CYP enzyme induction or inhibition | CNS effects (humans): no CNS effects noted | brain penetration [2]: minimal brain penetration | dose at which maximal D2 receptor engagement occurs (D2 receptor [3]; first-in-human Phase I trial): 10 mg | average Cmax in plasma at maximal D2 receptor engagement (D2 receptor [3]; inferred using prolactin release): ~ 11 ng/mL | adjusted PR interval mean, lower than control (beagle dogs [4]; dogs, 30 mg/kg, 3 hours after administration (maximal effect)): 12% | adjusted PR interval mean (beagle dogs [4]; dogs, 30 mg/kg, 3 hours after administration, control 102 msec): 90 ms | effects on QRS duration or QT interval corrected for heart rate (QTc) (beagle dogs [4]; dogs, 1, 10, 30 mg/kg): no trazpiroben-related effects | QT interval, lower than control (beagle dogs [4]; dogs, first light cycle, 30 mg/kg, not significant at any dose): ≤ 6% | abnormal ECG waveforms or arrhythmias (beagle dogs [4]; male beagle dogs, oral 1, 10, 30 mg/kg): No abnormal ECG waveforms or arrhythmias were recorded | clinical observations, ophthalmic and body weight parameters (Sprague Dawley rats [5]): No unexpected clinical observations or changes | mortality (Sprague Dawley rats [5]): no trazpiroben-related mortality | effects on body weight or temperature (beagle dogs [6]; doses ≤ 30 mg/kg): not associated with effects on body weight or temperature | survival (beagle dogs [6]; to study termination on day 12): all dogs survived | CYP3A4 substrate classification (CYP3A4; Phase I drug–drug interaction study in healthy volunteers, ref NCT03161405): non-sensitive CYP3A4 substrate | effects on FOB assessment results (Sprague Dawley rats [7]): No effects were observed | effects in rotarod testing (motor coordination) (rats): no trazpiroben-related effects were observed | substrate for the efflux transporter P-glycoprotein (P-gp) (P-glycoprotein (P-gp)): substrate | basic movements (Sprague Dawley rats [8]; 300 mg/kg/day): 199 basic movements in 2 minutes | basic movements (Sprague Dawley rats [8]; 1000 mg/kg/day): 171 basic movements in 2 minutes | counts of horizontal and vertical ambulation (Sprague Dawley rats [8]; ≥ 300 mg/kg/day, 2–6 minutes post-dose): significantly decreased | brain penetration [9]: minimal brain penetration | adjusted mean diastolic pressure, higher vs control (beagle dogs [10]; 1 mg/kg, 4 hours post-dose, p ≤ 0.05): 6% | adjusted mean diastolic pressure, lower vs control (beagle dogs [10]; 10 mg/kg, p ≤ 0.05): 5% | adjusted mean pulse pressure, lower than controls (beagle dogs [10]; 10 mg/kg): 15% | adjusted mean systolic pressure, lower than controls (beagle dogs [10]; 10 mg/kg): 6% | adjusted mean diastolic pressure, higher vs control (beagle dogs [10]; 10 mg/kg, 4 hours post-dose, p ≤ 0.05): 8% | adjusted mean diastolic pressure, higher vs control (beagle dogs [10]; 10 mg/kg, 5 hours post-dose, p ≤ 0.01): 6% | adjusted mean diastolic pressure, lower vs control (beagle dogs [10]; 30 mg/kg, p ≤ 0.01): 8% | adjusted mean pulse pressure, lower than controls (beagle dogs [10]; 30 mg/kg): 23% | heart rate, higher than control (beagle dogs [10]; 30 mg/kg, 3 hours post-dose (greatest effect), first light cycle): 28% | adjusted mean systolic pressure, lower than controls (beagle dogs [10]; 30 mg/kg): 9% | adjusted mean diastolic pressure, higher vs control (beagle dogs [10]; 30 mg/kg, 4 hours post-dose, p ≤ 0.05): 5% | adjusted mean diastolic pressure, higher vs control (beagle dogs [10]; 30 mg/kg, 5 hours post-dose, p ≤ 0.01): 6% | changes in diastolic pressure, different from control (beagle dogs [10]; all changes, all doses): ≤ 8% | difference in affinity, hERG versus intended D2/D3 receptor targets (hERG potassium channel): 10,000 fold | effect on respiration rate or minute volume (Sprague Dawley rats [11]): No biologically relevant effect | dose at which maximal D2 receptor engagement occurs (D2 receptor [12]): 1 mg/kg | observed Cmax for each group of rats receiving trazpiroben [13]: ≥ 1.45 µg/mL

O=c1[nH]c2ccccc2n1CCCN1CCC(n2c(=O)[nH]c3cc(Cl)ccc32)CC1 [domperidone, reference compound]
metabolizing enzyme (CYP3A4): primarily metabolized via the cytochrome P450 (CYP) 3A4 enzyme | IC50 (hERG potassium channel; read-out: IC50, hERG potassium channel): 0.057 µM
